The values that follow come from PubChem BioAssay AID617 (SRMLSC, 2007).

pIC50: −log10 of the molar value.

The assay relates to E. coli BW25113 ΔtolC growth inhibition, OD615. Kind of assay: growth inhibitors of E. coli tolC mutant, dose response, strain BW25113 ΔtolC::kan (AID 617). The essentials: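 system = E. coli BW25113 tolC deletion strain (ΔtolC::kan), whole bacterial cells | technique = optical density (absorbance) at 615 nm | dosing = compounds in serially diluted dose-response series | times = bacterial growth with compound for 20 h, 37 °C | evaluation = growth-inhibition IC50 from four-parameter logistic curve, bounds set to 0% and 100%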
In the case of `CC1CN(c2oc(COc3ccc(Cl)cc3Cl)nc2C#N)CC(C)O1` (configuration not stated), the pIC50 (in general, −log10 of the IC50, conventionally taken in molar units) is 4.99.

For the compound `O=C(Nc1cccc2cccnc12)c1ccc(Br)o1`, the pIC50 was 4.97. As for `CCc1c(O)nc(SCc2ccccc2)n(C(C)CC)c1=O` (configuration not stated), the pIC50 is 5.37. Turning to `Cc1ccc(S(=O)(=O)N(Cc2ccccc2)Cc2ccco2)cc1`, the pIC50 is 4.97. As for `Cc1ccc(-n2c(C)cc(C3N=C(N)Nc4nc5ccccc5n43)c2C)c(C)c1` (configuration not stated), the negative-log IC50 (pIC50) is 5.18. Consider `O=C(Nc1cccc(S(=O)(=O)c2cccc(NC(=O)C3CC3)c2)c1)C1CC1`, for which the pIC50 was 5.28.

On to `CCCCCC/C(=N/O)c1ccccn1`, for which the pIC50 is 5.50. As for `CCCCCn1c(CN2CCN(c3cccc(Cl)c3)CC2)nc2c1c(=O)n(C)c(=O)n2C`, the pIC50 is 4.82. In the case of `COc1cccc(-c2nnc(NC(=O)c3ccc(S(=O)(=O)N4CCOCC4)cc3)o2)c1`, the pIC50 was 6.00. The figure for `Cc1nc2c(-c3ccccc3)c(C)[nH]n2c(=O)c1Cl` is 5.44; for `CCOC(=O)c1cn(CC)c2cc(N3CCOCC3)c(F)cc2c1=O` it is 6.11; for `N#CC(C#N)=c1ccc2c(c1)N1C3=C(CCCC3)CC3CCCCC31N=2` (configuration not stated) it is 4.12.

As for `Cc1ccc(Cl)cc1N1CCN(Cc2nnnn2Cc2ccco2)CC1`, the pIC50 is 4.75.

As for `Cn1c(CSc2nc3ccccc3s2)nc2ccccc21`, the negative-log IC50 (pIC50) is 4.65. For the compound `Cc1c(C(=O)N2CCCCC2)oc2ccc(S(=O)(=O)N3CC(C)CC(C)C3)cc12` (configuration not stated), the negative logarithm of the IC50 (pIC50) is 5.04.

For the compound `CCc1c(O)nc(SCC(=O)Nc2ccc(C)cc2)n(C2CCCCC2)c1=O`, the negative-log IC50 (pIC50) was 5.13.

For `CCn1c(=O)c2cc(C(=O)N3CCN(C(=O)c4ccco4)CC3)sc2c2ccccc21`, the negative-log IC50 (pIC50) is 5.20. `N#C/C(=C\c1ccco1)Sc1nc2ccccc2s1`: the pIC50 is 5.07. With `CCNc1nc(NC(C)C)nc(N(C#N)CCOc2ccc(Cl)cc2Cl)n1`, the pIC50 was 5.18. Next, `COc1ccc(-c2cc(C(=O)N3CC4(C)CC3CC(C)(C)C4)no2)cc1OC` (configuration not stated): 4.85. Consider `CCOc1ccccc1N1CCN(Cc2ccc(Br)s2)CC1`, for which the pIC50 is 4.58. The figure for `O=C(Nc1nnc(-c2cccs2)o1)c1cccc(Oc2ccccc2)c1` is 6.77. The figure for `COc1ccc(NS(=O)(=O)c2ccc3oc(Nc4ccc5c(c4)OCCO5)nc3c2)cc1` is 5.11; for `Cc1cccc(Nc2nc(NCc3ccco3)nc(N3CCOCC3)n2)c1` it is 5.00; for `O=C1NC(Nc2nc3ccccc3s2)(C(F)(F)F)C(=O)N1C1CCCCC1` (configuration not stated) it is 5.24.

Consider `CCCOC(=O)c1ccc(-c2c(C)noc2-c2ccc(OC)cc2O)o1`, for which the pIC50 was 5.33. As for `CCOC(=O)N1CCN(c2nc(-c3ccc(F)cc3)cs2)CC1`, the pIC50 is 4.49. For `CCCSc1oc(-c2ccco2)nc1S(=O)(=O)c1ccccc1`, the pIC50 was 5.01. As to `CC1=CCC(COC(=O)Nc2ccccc2)CC1` (configuration not stated), the negative logarithm of the IC50 (pIC50) is 4.57.

For `Cc1[nH]c2ccccc2c1NC(=O)CN1CCN(c2cccc(C(F)(F)F)c2)CC1`, the pIC50 was 4.90. Regarding `CCCCCCc1ccc(-c2ncc(N)cn2)cc1`, the pIC50 is 4.78. For the compound `Cc1onc(-c2ccccc2Cl)c1C(=O)Nc1sc2c(c1C#N)CCC2`, the pIC50 is 5.12.

Regarding `Cc1ccc(Nc2nc(CSc3nnnn3-c3ccccc3)cs2)cc1`, the pIC50 was 4.94. The figure for `Cn1c(=O)n(CCCOc2ccc(Cl)cc2)c2ccccc21` is 4.81; for `COc1ccccc1N1CCN(C(c2ccccc2Cl)c2nnnn2C(C)(C)C)CC1` (configuration not stated) it is 4.56; for `CCc1ccccc1NS(=O)(=O)c1ccc2[nH]cc(C(=O)NCc3ccco3)c(=O)c2c1` it is 4.66. With `C#CCSc1nnc(-c2cccc3ccccc23)o1`, the pIC50 was 4.91. Next, `CCC(C)(C)n1nnnc1C(c1cc2ccc(OC)cc2[nH]c1=O)N1CCc2ccccc2C1` (configuration not stated): 4.77; `CC(C)C(c1nnnn1C1CCCC1)N1CCCc2ccccc21` (configuration not stated): 4.80; `COC(=O)c1ccc(NC(=O)CN2CCN(c3cccc(Cl)c3)CC2)cc1`: 4.66.

As to `CCOc1cc(-c2c(C#N)c(=O)[nH]c3c2c(C)nn3-c2ccc(F)cc2)ccc1O`, the pIC50 is 5.61.

Regarding `COc1ccccc1N1CCN(Cc2nc(N)nc(Nc3ccc(C)c(Cl)c3)n2)CC1`, the pIC50 was 5.04.

Consider `CCN(CC)c1nc(N)c2c(N)nc3c(c2c1C#N)CC(c1ccccc1)O3` (configuration not stated), for which the negative-log IC50 (pIC50) is 5.18. The figure for `CCN(C(=O)c1cc2cc3ccc(C)cc3nc2o1)c1ccc(OC)cc1` is 4.72. Next, `O=C(CSc1ncc(-c2ccc(F)cc2)n1Cc1ccco1)Nc1ccc2c(c1)OCO2`: 5.14; `CCOC(=O)N1CCN(c2nc(N(c3ccccc3)c3ccccc3)nc(-n3ccnc3)n2)CC1`: 4.69; `Cc1sc2nc(CN(Cc3cccs3)C(=O)NC3CCCCC3)[nH]c(=O)c2c1C`: 5.16. Turning to `Clc1ccc(Nc2nc(-c3cccs3)cs2)nc1`, the pIC50 is 4.10. Turning to `CCOc1ccccc1N1CCN(C(=O)Nc2ccc(F)c(Cl)c2)CC1`, the pIC50 is 4.99. Turning to `CCOC(=O)c1cn(CC)c2cc(N3CCSCC3)c(F)cc2c1=O`, the pIC50 was 5.85.

As for `CC1=CC(C)(C)N2C(=O)C3(SCC(=O)N3c3ccc(O)cc3)c3cc(C)cc1c32` (configuration not stated), the pIC50 is 4.93. Next, `Cc1c(C(=O)OCCOc2ccccc2)[nH]c2c1C(=O)CCC2`: 5.41. Turning to `CC(C)CCOC(=O)c1c(N)n(CC2CCCO2)c2nc3ccccc3nc12` (configuration not stated), the pIC50 is 4.74. The figure for `CCCCOc1ccccc1Cn1c(=O)oc2ccc(C)cc21` is 4.79; for `Cc1ccc(C2CC(c3cccc(Br)c3)Nc3nnnn32)cc1` (configuration not stated) it is 4.89. The figure for `Cc1n[nH]c(C)c1S(=O)(=O)N(CC(=O)Nc1ccc2c(c1)OCCO2)c1ccc(C(C)C)cc1` is 4.71. Turning to `Cc1cc(C)cc(Nc2cc(=O)n(C3CCCCC3)c(=O)[nH]2)c1`, the pIC50 was 5.55. The figure for `Cc1[nH]n2c(=O)cc(C(C)(C)C)nc2c1-c1ccccc1` is 5.81; for `CC(Nc1ccc(Br)cn1)c1cc(Cl)ccc1O` (configuration not stated) it is 5.25. As to `CCOC(=O)c1ccc(NC(=O)CCc2nc(-c3ccccc3Cl)no2)cc1`, the pIC50 is 4.98. Take `CCCc1ccc(Oc2cn[nH]c2-c2ccc(O)c(C)c2O)cc1`: the pIC50 was 5.74. Turning to `Cc1nc2nc(-c3ccco3)[nH]n2c(=O)c1Cc1ccccc1`, the pIC50 was 5.22. Next, `COc1cc2c(C#N)c(N3CCc4ccccc4C3)nc(N)c2c(N)n1`: 4.63; `COc1ccc(NC(=O)c2ccc(Cl)c(S(=O)(=O)N3CCc4ccccc4C3)c2)cn1`: 5.09; `CCCn1c(=O)c(C(=O)Nc2nnc(C)s2)c(O)c2ccccc21`: 4.92.

On to `c1ccc2c(c1)CCN(c1nc3cc4c(cc3s1)OCCO4)C2`, for which the negative-log IC50 (pIC50) was 4.83. Take `CC1=C(C(=O)OC2CCCCCC2)C(c2ccc(C)o2)C2=C(CCCC2=O)N1` (configuration not stated): the pIC50 was 5.20. Take `N#CC1=C(N)NC(SCc2ccccc2)=C(C#N)C12CCCCC2`: the pIC50 was 5.67. Consider `Fc1cccc(Cl)c1Cn1nnc(-c2ccc3c(c2)OCO3)n1`, for which the pIC50 is 4.69.

Turning to `COCc1nnc(NC(=O)c2ccc(S(=O)(=O)N3CCCCCC3)cc2)o1`, the pIC50 is 5.12. Regarding `COC(=O)c1cccc(-n2nnnc2SCC(=O)Nc2nc3c(s2)CCCC3)c1`, the pIC50 is 4.80.

With `COc1cccc(-c2cc(C(F)(F)F)nc(N3CCOCC3)n2)c1`, the negative logarithm of the IC50 (pIC50) is 4.78. As to `CCn1cc(C(=O)O)c(=O)c2cc(F)c(N3CCN(C(=O)Nc4ccccc4)CC3)cc21`, the pIC50 is more than 6.70. Take `CCOC(=O)Cc1csc(NC(=O)c2csc3c2CCCC3)n1`: the pIC50 is 4.79. Turning to `COc1cccc(-c2nnc(NC(=O)c3ccc(S(=O)(=O)N(CC(C)C)CC(C)C)cc3)o2)c1`, the pIC50 was 6.04.

As for `COc1ccc(-c2cnc(SCC(=O)Nc3ccc4c(c3)OCO4)n2Cc2ccco2)cc1`, the pIC50 is 4.96. Consider `C=CCNc1ncnc2c1[nH]c1ccc(C)cc12`, for which the pIC50 was 5.62. Next, `COc1ccc(C(C(O)C(=O)c2c[nH]c3ccccc23)N2CCN(c3ccc(OC)cc3)CC2)cc1` (configuration not stated): 4.95. As for `Cc1cc(Nc2ccccc2)n(-c2nc3ccccc3[nH]2)n1`, the pIC50 was 5.31. For `CCn1c(SC)nnc1-c1sc2cc(Cl)ccc2c1Cl`, the pIC50 is 4.94. `CCCCC(=O)c1c(O)c2ccccc2oc1=O`: the negative logarithm of the IC50 (pIC50) is 5.13. As to `CCCCCOC(=O)c1ccc(NC(=O)c2ccco2)cc1`, the pIC50 was 5.19.

For `COc1cccc(C2/C(=C(/O)c3ccc(C)cc3)C(=O)C(=O)N2Cc2ccco2)c1` (configuration not stated), the pIC50 was 5.34. The figure for `CCOC(=O)Cc1c(C)nc2c(-c3ccc(Cl)cc3)c[nH]n2c1=O` is 5.68; for `O=C(COn1nnc2ccc(C(F)(F)F)cc21)Nc1nnc(-c2ccccc2)o1` it is 6.19; for `CCC(Sc1nnnn1-c1ccccc1)C(=O)Nc1nc2ccccc2s1` (configuration not stated) it is 5.26. Regarding `Cc1ccc(S(=O)(=O)Cn2nnnc2CN2CCCC3(CCCCC3)C2)cc1`, the pIC50 is 4.95. Next, `CCCCOc1ccc(S(=O)(=O)n2c(C)nc3ccccc32)cc1`: 4.94; `COc1ccccc1Cc1nc(-c2ccc(Br)o2)no1`: 4.70.

On to `Clc1ccc(C(c2nnnn2C2CCCCC2)N(Cc2cccnc2)Cc2ccco2)cc1` (configuration not stated), for which the pIC50 was 4.83. On to `COc1ccc(NC(=O)N2CCCC(c3nc(-c4ccc(C(C)C)cc4)no3)C2)cc1` (configuration not stated), for which the pIC50 is 4.77.

As to `CCOC(=O)c1cccc(NC(=O)c2cc3sccc3n2C)c1`, the pIC50 was 5.01. As to `O=C(CN(C(=O)CNC(=O)c1ccco1)c1ccc(Cl)c(Cl)c1)NC1CCCCC1`, the pIC50 was 4.55. As for `Oc1c(CN2CCCCC2)cc(COCc2ccccc2)c2cccnc12`, the negative-log IC50 (pIC50) is 4.88. Regarding `CCCOc1ccc(C2C(C(=O)c3ccc(C)o3)=C(O)C(=O)N2Cc2cccnc2)cc1` (configuration not stated), the negative-log IC50 (pIC50) was 4.44.

As to `CC1CCc2cc(F)ccc2N1C(=O)c1cc2nc(-c3ccco3)cc(C(F)(F)F)n2n1` (configuration not stated), the pIC50 is 4.95. `CCCCn1nc(NC(=O)c2cccs2)c2cc3ccccc3nc21`: the pIC50 is 5.08.
